This is an account of results in ChEMBL document CHEMBL3407348, “Antileishmanial activity of quinazoline derivatives: synthesis, docking screens, molecular dynamic simulations and electrochemical studies” (Eur J Med Chem, 2015).

Values after ≈ are worked out from the molar mass of the structure shown.

As usually defined, the inhibition is the change of the read-out against control, counted positive when it falls. A low value points to a response near the control. One may read the IC50 as the concentration that inhibits the measured activity by half. Read a high IC50 as lower potency. As usually defined, the solubility is the dissolved amount per volume that the medium holds. A high value points to much dissolved substance. As usually defined, the Kd is the equilibrium constant for the complex coming apart. In general, viability refers to a per cent measure of how many cells are alive, often set against a control. Low values mean a greater loss of cells, high ones better survival.

The subject of series [1] is Leishmania mexicana. Put plainly: Antiparasitic activity against promastigote form of Leishmania mexicana MHOM/BZ/61/M379 at 100 uM after 24 hrs by haemocytometer. In kind it is functional. As to conditions: for inhibition at 100 µM: MHOM/BZ/61/M379, 72 h, in the assay text read “72 hrs” for “24 hrs”. Summed up: (§1)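 Promastigotes were grown in DMEM with L-glutamine and 4,500 mg/L glucose, without bicarbonate, plus 10% fetal calf serum. Serial compound dilutions (1:10 compound:medium) were mixed with an equal volume of 2 × 10⁶ parasites/mL at 26 °C. Parasites were counted by hemacytometer in triplicate. Growth inhibition was expressed as a percentage of the no-drug control, with 100 µM used for the initial screen.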

Series [2] relates to Leishmania mexicana. As to conditions: MHOM/BZ/61/M379, 100 uM.
Series [3] deals with Leishmania mexicana. As to conditions: MHOM/BZ/61/M379, 100 uM. The source holds these as a separate data set.
In series [4] the test system is Leishmania mexicana. Put plainly: Antiparasitic activity against promastigote form of Leishmania mexicana MHOM/BZ/61/M379 after 72 hrs by haemocytometer. The following applies: MHOM/BZ/61/M379, 72 h.
Series [5] is described as follows: Retention time of the compound. In kind it is physicochemical. Summed up: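 Reverse-phase HPLC on an RP-amide column (150 × 4.6 mm, 5 µm) with guard column. Mobile phase was 10 mM phosphate buffer pH 3.3 and acetonitrile (60:40 v/v) at 1.00 mL/min and 30 °C, with an 8 min run. UV detection at 240 and 272 nm.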
The nature of another series: physchem. As to conditions: phosphate buffered saline, pH 7.4.
Series [6] addresses Bifunctional dihydrofolate reductase-thymidylate synthase (Leishmania major, UniProt P07382). The series is described as follows: Binding affinity to Leishmania major DHFR.
For the next series, the target named is T1, Pteridine reductase 1 (Leishmania major, UniProt Q01782).
T1 sequence (Q01782 whole entry): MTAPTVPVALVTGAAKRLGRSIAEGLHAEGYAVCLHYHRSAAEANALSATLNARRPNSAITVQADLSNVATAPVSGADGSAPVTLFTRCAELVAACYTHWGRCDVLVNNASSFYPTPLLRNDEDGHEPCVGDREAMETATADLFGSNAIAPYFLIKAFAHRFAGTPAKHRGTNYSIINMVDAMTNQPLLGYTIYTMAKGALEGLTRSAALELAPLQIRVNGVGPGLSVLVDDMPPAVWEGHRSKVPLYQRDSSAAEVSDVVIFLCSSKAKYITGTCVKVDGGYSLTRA

A further series in a line: in vitro. As to conditions: mouse, L929 cells.
For series [7], the system named is Leishmania mexicana. Put plainly: Antiparasitic activity against Leishmania mexicana MHOM/BZ/61/M379 assessed as oxygen consumption at 5.74 mM during 1 hr by fluorescence assay (reference value: 100%). It counts as functional. Summed up:
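Promastigotes (5 × 10⁶) were placed in microplate wells containing an oxygen-sensitive fluorophore with the test agent for 1 or 2 h. Oxygen consumption was read as fluorescence on a plate reader and expressed relative to untreated parasites (100%). Sodium cyanide served as the mitochondrial-damage control and dithionite as the oxygen-abolition control. Run in triplicate, with at least four independent experiments.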

Series [8] concerns Leishmania mexicana. The series is described as follows: Antiparasitic activity against promastigote form of Leishmania mexicana MHOM/BZ/61/M379 after 24 hrs by haemocytometer. It counts as functional, organism-based. Summed up: as §1

Bifunctional dihydrofolate reductase-thymidylate synthase, sequence (P07382 whole entry): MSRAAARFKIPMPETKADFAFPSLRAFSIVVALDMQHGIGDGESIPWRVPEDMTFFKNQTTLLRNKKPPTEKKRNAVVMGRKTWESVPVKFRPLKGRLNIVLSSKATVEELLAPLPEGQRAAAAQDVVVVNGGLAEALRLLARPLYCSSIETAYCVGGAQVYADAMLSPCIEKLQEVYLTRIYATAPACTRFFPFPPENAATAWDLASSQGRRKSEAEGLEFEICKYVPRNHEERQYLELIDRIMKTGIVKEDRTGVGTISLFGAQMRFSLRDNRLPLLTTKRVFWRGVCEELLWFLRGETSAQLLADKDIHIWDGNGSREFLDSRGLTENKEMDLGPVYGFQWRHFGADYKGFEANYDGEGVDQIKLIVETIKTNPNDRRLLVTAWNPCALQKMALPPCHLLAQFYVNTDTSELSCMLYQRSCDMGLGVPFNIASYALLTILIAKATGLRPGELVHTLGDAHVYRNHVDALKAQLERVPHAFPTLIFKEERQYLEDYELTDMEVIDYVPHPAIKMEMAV

As to “MEGLUMINE ANTIMONATE [listing 1 of 2 here]”, in the series with Leishmania mexicana [1], the inhibition stood at 100%.

Turning to `COc1cc(Cc2cnc(N)nc2N)cc(OC)c1OC` [TRIMETHOPRIM], the survival with Leishmania mexicana [2] was determined as 70%; in the series with Leishmania mexicana [3], 100%. The inhibition at 100 µM with Leishmania mexicana [1] came to 30%. This compound also gave an IC50 in the series with Leishmania mexicana [4] of over 100000 nM.

`Nc1nc(N)c2cc(NCCn3c(C(F)(F)F)nc4cc(Cl)c(Cl)cc43)ccc2n1`: in [5], the Retention_time amounted to 3.188 min. In addition, in the series on Leishmania mexicana [1], the inhibition at 100 µM is 0%. The compound also came in with a solubility in the series “physchem” of 510 µg/mL (≈ 1120 µM). Moreover, the Kd in series [6] came to 752 nM.

In series [5], `Nc1nc(N)c2cc(NCc3ccc([N+](=O)[O-])cc3)ccc2n1` gave a Retention_time of 3.841 min. For the same compound, in the series on Leishmania mexicana [1], the inhibition at 100 µM came out at 20%. For the same compound, in the series on Leishmania mexicana [4], the IC50 is over 100000 nM. Besides, the equilibrium dissociation constant (Kd) on Pteridine reductase 1 was found to be 1430 nM; in [6] it was 241 nM.

Regarding `COc1ccc(CNc2ccc3nc(N)nc(N)c3c2)cc1`, in series [5], the Retention_time is 3.081 min. Also, the inhibition at 100 µM in the series with Leishmania mexicana [1] was 100%. In the series “physchem”, this compound had a solubility of 250 µg/mL (≈ 846 µM). Further, in the series on Leishmania mexicana [4], the IC50 was found to be 14600 nM. The Kd at Pteridine reductase 1 is 2850 nM; in series [6], 1580 nM.

As to `CC1CS(=O)(=O)CCN1/N=C/c1ccc([N+](=O)[O-])o1` (stereo unspecified) [NIFURTIMOX], the viability at 48 h, 100 µM in “in vitro” is 42%.

In the case of `O=S([O-])S(=O)[O-].[Na+].[Na+]`, the Activity in the series with Leishmania mexicana [7] was found to be 175.9%.

With `Nc1nc(N)c2cc([N+](=O)[O-])ccc2n1`, the results for the Kd (on Pteridine reductase 1; in [6]) were 261 nM and 15800 nM, respectively.

For `Nc1nc(N)c2cc(NCc3ccc(O)cc3)ccc2n1`, the Retention_time in series [5] is 3.081 min. For the same compound, in the series with Leishmania mexicana [1], at 100 µM the inhibition was 0%. The solubility in “physchem” worked out at 380 µg/mL (≈ 1350 µM). For the same compound, the values for the Kd (on Pteridine reductase 1; in [6]) were 2400 nM and 1020 nM, respectively.

Compound `CCc1nc(N)nc(N)c1-c1ccc(Cl)cc1` [PYRIMETHAMINE] showed an inhibition at 100 µM with Leishmania mexicana [1] of 50%. In the series with Leishmania mexicana [4], this compound returned an IC50 of 100000 nM.

In the series with Leishmania mexicana [8], “MEGLUMINE ANTIMONATE [listing 2 of 2 here]” registered an IC50 of 183000 nM.

For `Nc1ccc2nc(N)nc(N)c2c1` [QUINAZOLINE-2,4,6-TRIAMINE], 100 µM produced 0% inhibition in the series on Leishmania mexicana [1]. In the series “physchem”, this compound displayed a solubility of over 9000 µg/mL. Moreover, the Kd at Pteridine reductase 1 was 58800 nM; in series [6], 84000 nM.
